Laboratory results as given in ChEMBL document CHEMBL4368903, “Identification of GSK3186899/DDD853651 as a Preclinical Development Candidate for the Treatment of Visceral Leishmaniasis” (J Med Chem, 2019).
In brackets after ≈: the same amount, converted by molar mass. Activity calls are given as the source filed them. No cut-off for these calls is given here.

Experiments:
Leishmania donovani [1] = assay: Antileishmanial activity against Leishmania donovani […] in human THP1 cells by intramacrophage assay; format: functional, organism-based; details: Leishmania donovani, THP-1
[2] = Intrinsic clearance in CD1 mouse liver microsomes at 0.5 uM after 3 to 30 mins in presence of NADPH by UPLC-MS/MS analysis; format: ADME, Microsome
Outline: (§1)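 0.5 μM compound with female CD1 mouse or human liver microsomes, started with excess NADPH in 50 mM potassium phosphate pH 7.4. Aliquots at 0, 3, 6, 9, 15 and 30 min quenched in acetonitrile with internal standard. UPLC-MS/MS; rate constant from exponential decay of compound/IS ratio. Verapamil as positive control.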

[3] = Intrinsic clearance in human liver microsomes at 0.5 uM after 3 to 30 mins in presence of NADPH by UPLC-MS/MS analysis; format: ADME, Microsome; outline: as §1
[4] = Kinetic aqueous solubility of the compound in phosphate buffer at pH 7.4 by CLND assay; format: physicochemical; details: phosphate buffer, read-out: Kinetic_solubility
Outline: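 From 10 mM DMSO stock diluted 1:20 into pH 7.4 PBS, equilibrated 1 h at RT, filtered. Filtrate quantified by calibrated flow-injection CLND. Dynamic range 1–500 μM.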

[5] = Solubility of compound in fasted simulated intestinal fluid at 1 mg after 4 hrs by HPLC-UV analysis; format: physicochemical; details: fasted simulated intestinal fluid
Outline: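 1 mg solid shaken in 1 mL FaSSIF (3 mM sodium taurocholate, 0.75 mM lecithin, phosphate buffer pH 6.5) at 900 rpm for 4 h at room temperature, then filtered. Supernatant quantified by HPLC-UV against single-point DMSO calibration. Range 1–1000 μg/mL.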

Leishmania donovani [6] = assay: Antileishmanial activity against Leishmania donovani LV9 amastigotes infected in BALB/c mouse assessed as suppression of parasite load within liver at 25 mg/kg, po administered bid for 10 days relative to control; format: functional
Outline: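 Female BALB/c mice, 5 per group, infected i.v. with about 2×10^7 L. donovani LV9 amastigotes harvested from infected hamster spleen. Oral dosing starts day 7 post-infection, in 0.5% HPMC/0.4% Tween 80/0.5% benzyl alcohol, or 10% DMSO/60% PEG400/30% water for the 5-day 50 mg/kg regimen. Dosing solutions made fresh daily. Killed day 14 (5-day) or 19 (10-day). Liver smears give LDU (amastigotes/500 nucleated cells × organ weight). Mean LDU compared with vehicle control gives % suppression.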

Cytochrome P450 3A4 = Cytochrome P450 3A4 (Homo sapiens, UniProt P08684); assay: Inhibition of CYP3A4 in human liver microsomes using midazolam as substrate preincubated for 20 mins followed by substrate addition and measured after 5 mins by LC-MS/MS analysis; format: ADME
Sequence of Cytochrome P450 3A4 (P08684 whole entry): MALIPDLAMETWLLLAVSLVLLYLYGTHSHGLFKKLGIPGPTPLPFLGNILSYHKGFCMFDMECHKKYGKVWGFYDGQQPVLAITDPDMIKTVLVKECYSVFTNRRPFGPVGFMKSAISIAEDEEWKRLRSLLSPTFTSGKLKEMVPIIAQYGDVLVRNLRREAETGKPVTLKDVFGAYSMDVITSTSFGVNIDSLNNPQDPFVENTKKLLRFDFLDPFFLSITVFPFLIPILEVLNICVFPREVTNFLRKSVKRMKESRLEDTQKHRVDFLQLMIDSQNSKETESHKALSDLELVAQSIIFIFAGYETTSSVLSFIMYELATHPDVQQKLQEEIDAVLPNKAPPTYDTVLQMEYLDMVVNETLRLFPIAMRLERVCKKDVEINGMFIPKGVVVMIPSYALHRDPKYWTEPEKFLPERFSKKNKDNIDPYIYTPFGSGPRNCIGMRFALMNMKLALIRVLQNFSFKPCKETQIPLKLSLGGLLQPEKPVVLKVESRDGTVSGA
Outline: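 Pooled human liver microsomes (final 0.1 mg/mL) with midazolam marker substrate, monitoring CYP3A4-specific metabolite. Test compound at eight concentrations, 0.1–100 μM, final organic ≤0.5%. Preincubated at 37 °C for 20 min, then substrate or cofactor added and incubated 5 min at 37 °C. Stopped with ice-cold acetonitrile; LC-MS/MS read-out gives pIC50.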

[7] = Mutagenicity in Salmonella typhimurium at 1500 ug/plate by Ames test; format: toxicity; details: salmonella enterica subsp. enterica serovar typhimurium
Lymphoma cell line [8] = assay: Clastogenicity in mouse Lymphoma cells at 120 ug/ml; format: toxicity, cell-based
[9] = target: Voltage-gated inwardly rectifying potassium channel KCNH2 (Homo sapiens, UniProt Q12809); assay: Inhibition of human ERG by patch clamp assay
Sequence of Voltage-gated inwardly rectifying potassium channel KCNH2 (Q12809 whole entry): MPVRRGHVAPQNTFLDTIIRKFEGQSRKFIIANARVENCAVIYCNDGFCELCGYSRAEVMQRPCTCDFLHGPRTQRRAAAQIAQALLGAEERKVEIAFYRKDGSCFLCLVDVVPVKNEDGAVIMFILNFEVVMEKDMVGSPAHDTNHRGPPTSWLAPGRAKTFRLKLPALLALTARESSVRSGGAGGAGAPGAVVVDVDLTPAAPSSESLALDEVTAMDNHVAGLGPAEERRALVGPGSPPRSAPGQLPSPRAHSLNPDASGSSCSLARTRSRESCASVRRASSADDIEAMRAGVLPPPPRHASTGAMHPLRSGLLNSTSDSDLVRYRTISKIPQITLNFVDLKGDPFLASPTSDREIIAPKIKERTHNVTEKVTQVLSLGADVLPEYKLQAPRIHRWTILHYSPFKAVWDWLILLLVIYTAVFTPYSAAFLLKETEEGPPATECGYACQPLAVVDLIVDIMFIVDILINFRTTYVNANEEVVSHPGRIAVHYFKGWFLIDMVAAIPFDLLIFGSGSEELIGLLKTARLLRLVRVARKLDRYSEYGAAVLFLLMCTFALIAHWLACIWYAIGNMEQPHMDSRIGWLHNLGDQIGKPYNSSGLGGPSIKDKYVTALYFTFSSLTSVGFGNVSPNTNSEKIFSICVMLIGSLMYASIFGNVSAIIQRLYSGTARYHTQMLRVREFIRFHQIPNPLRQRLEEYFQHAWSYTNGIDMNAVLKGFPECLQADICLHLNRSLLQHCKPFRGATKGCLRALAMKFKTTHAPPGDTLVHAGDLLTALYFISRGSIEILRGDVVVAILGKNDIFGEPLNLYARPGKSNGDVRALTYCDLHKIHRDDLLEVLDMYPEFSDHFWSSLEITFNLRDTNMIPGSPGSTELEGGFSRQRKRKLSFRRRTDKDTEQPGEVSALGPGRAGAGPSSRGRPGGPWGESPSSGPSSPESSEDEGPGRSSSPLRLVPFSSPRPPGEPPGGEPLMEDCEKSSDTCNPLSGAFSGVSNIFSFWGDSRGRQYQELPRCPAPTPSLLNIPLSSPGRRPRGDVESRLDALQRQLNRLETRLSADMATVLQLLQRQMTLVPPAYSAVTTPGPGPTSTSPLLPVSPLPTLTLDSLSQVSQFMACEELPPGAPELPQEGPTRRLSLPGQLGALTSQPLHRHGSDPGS

[10] = Toxicity in Crl:WI(Han) rat assessed as increase in ALP at 1000 mg/kg/day, po via gavage for 7 days; format: organism-based; details: in vivo, 168 h
Outline: (§2)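 Male Crl:WI(Han) rats given oral gavage daily for 7 days at 100, 300 and 1000 mg/kg/day. Clinical signs, macroscopic findings, clinical pathology versus controls, and a liver gene expression panel for hepatic toxicity mechanisms.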

[11] = Toxicity in Crl:WI(Han) rat assessed as decrease in calcium levels at 1000 mg/kg/day, po via gavage for 7 days; format: organism-based; details: in vivo, 168 h
[12] = Toxicity in Crl:WI(Han) rat assessed as increase in plasma glucose levels at 1000 mg/kg/day, po via gavage for 7 days; format: organism-based; details: in vivo, 168 h; outline: as §2
[13] = Toxicity in Crl:WI(Han) rat assessed as decrease in RBC levels at 300 to 1000 mg/kg/day, po via gavage for 7 days; format: organism-based; details: in vivo, 168 h
[14] = Toxicity in Crl:WI(Han) rat assessed as decrease in HCT levels at 300 to 1000 mg/kg/day, po via gavage for 7 days; format: organism-based; details: in vivo, 168 h
[15] = Toxicity in Crl:WI(Han) rat assessed as decrease in hemoglobin levels at 300 to 1000 mg/kg/day, po via gavage for 7 days; format: organism-based; details: in vivo, 168 h
[16] = Toxicity in Crl:WI(Han) rat assessed as decrease in albumin levels at 300 mg/kg/day, po via gavage for 7 days; format: organism-based; details: in vivo, 168 h
[17] = Toxicity in Crl:WI(Han) rat assessed as increase in triglycerides levels at 300 mg/kg/day, po via gavage for 7 days; format: organism-based; details: in vivo, 168 h; outline: as §2
[18] = Toxicity in rabbit cardiac ventricular wedge assessed as QT shortening at 30 uM relative to control; format: tissue-based, Oryctolagus cuniculus, Cardiac ventricle
[19] = Cardiotoxicity in Crl:WI(Han) rat up to 1000 mg/kg, po via gavage; format: toxicity, organism-based; details: in vivo
Outline: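 Conscious unrestrained telemetered male CRL:WI(Han) rats given a single oral dose of vehicle or test article up to 1000 mg/kg. Cardiovascular and electrocardiographic parameters monitored.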

[20] = Therapeutic index, ratio of fCmax in conscious unrestrained telemetered Crl:WI(Han) rat at 300 mg/kg/day, po via gavage for 7 days measured on day 1 to fCmax in Leishmania donovani LV9 amastigotes infected BALB/c mouse at 25 mg/kg, po administered bid for 10 days measured on day 1; format: organism-based; details: in vivo, read-out: TI
Outline: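 Index = free Cmax on day 1 of the rat cardiovascular study / free Cmax on day 1 of the mouse efficacy model. Rat arm: conscious, unrestrained, telemetered male CRL:WI(Han) rats given a single oral dose (up to 1000 mg/kg). Mouse arm: female BALB/c infected i.v. with L. donovani LV9 amastigotes, dosed orally twice daily from day 7 post-infection in 0.5% HPMC, 0.4% Tween 80, 0.5% benzyl alcohol.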

[21] = target: Cyclin-dependent kinase 2 (Homo sapiens) (UniProt P24941); assay: Inhibition of human CDK2 by kinobeads-based assay
[22] = Toxicity in Crl:WI(Han) rat assessed as drug tolerability dose at 100 to 1000 mg/kg/day, po via gavage for 7 days; format: organism-based; details: in vivo, read-out: Activity
Outline: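 Male Crl:WI(Han) rats dosed by oral gavage once daily in a 7-day repeat-dose study at 100, 300 and 1000 mg/kg/day. Tolerated doses judged from in-life and clinical signs, macroscopic observations, histopathology, clinical pathology and liver gene expression profiling versus controls.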

[23] = Ratio of AUC (0 to 24 hrs) in conscious unrestrained telemetered Crl:WI(Han) rat at 300 mg/kg/day, po via gavage for 7 days measured on day 7 to AUC (0 to 24 hrs) in Leishmania donovani LV9 amastigotes infected BALB/c mouse at 25 mg/kg, po administered bid for 10 days measured on day 10; format: ADME, organism-based; details: in vivo, read-out: TI
Outline: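 Index = AUC0–24 on day 7 of the rat study / AUC0–24 on day 10 of the mouse efficacy model. Rat arm: male Crl:WI(Han) rats, oral gavage once daily for 7 days at 100, 300 or 1000 mg/kg/day. Mouse arm: female BALB/c infected i.v. with ~2×10^7 L. donovani LV9 amastigotes, dosed orally twice daily for 10 days from day 7 post-infection in 0.5% HPMC, 0.4% Tween 80, 0.5% benzyl alcohol.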

[24] = Toxicity in Crl:WI(Han) rat assessed as effect on life and clinical signs at 100 to 1000 mg/kg/day, po via gavage for 7 days; format: organism-based; details: in vivo, 168 h; outline: as §2
[25] = Toxicity in Crl:WI(Han) rat assessed as effect on macro observations parameters at 100 to 1000 mg/kg/day, po via gavage for 7 days; format: organism-based; details: in vivo, 168 h; outline: as §2
[26] = Toxicity in Crl:WI(Han) rat assessed as decrease in total protein levels at 300 mg/kg/day, po via gavage for 7 days; format: organism-based; details: in vivo, 168 h
[27] = (§3) Toxicity in Crl:WI(Han) rat assessed as increase in CYP1A1 gene expression in liver at 100 to 1000 mg/kg/day, po via gavage for 7 days; format: organism-based; details: in vivo, 168 h; outline: as §2
[28] = Toxicity in Crl:WI(Han) rat assessed as effect on liver gene expression in liver at 100 to 1000 mg/kg/day, po via gavage for 7 days; format: organism-based; details: in vivo, 168 h; outline: as §2
[29] = Dissociation constant, pKa of the compound by UV-spectroscopy; format: physicochemical
Outline: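 Sirius T3 acid–base titration with UV read-out: 5 μL of 10 mM sample, absorbance over 54 pH values in about 5 min. Methanol cosolvent with Yasuda–Shedlovsky extrapolation used when precipitation occurred.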

Lymphoma cell line [30] = assay: Clastogenicity in mouse Lymphoma cells at 5 ug/ml; format: toxicity, cell-based
[31] = Toxicity in Crl:WI(Han) rat at 100 to 1000 mg/kg/day, po via gavage for 7 days; format: organism-based; details: in vivo, 168 h
Outline: (§4)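 Male Crl:WI(Han) rats received compound by oral gavage in a 7-day repeat-dose study at 100, 300 and 1000 mg/kg/day. Endpoints were in-life clinical signs (food consumption, body weight, piloerection), macroscopic observations, histopathology, clinical pathology and liver gene expression profiling.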

[32] = Toxicity in Crl:WI(Han) rat assessed as reduction in food consumption at 1000 mg/kg/day, po via gavage for 7 days; format: organism-based; details: in vivo, 168 h; outline: as §4
[33] = Toxicity in Crl:WI(Han) rat assessed as piloerection at 1000 mg/kg/day, po via gavage for 7 days; format: organism-based; details: in vivo, 168 h; outline: as §4
[34] = Toxicity in Crl:WI(Han) rat assessed as irregular breathing at 1000 mg/kg/day, po via gavage for 7 days; format: organism-based; details: in vivo, 168 h; outline: as §2
[35] = Toxicity in Crl:WI(Han) rat assessed as multiple organ changes at 1000 mg/kg/day, po via gavage for 7 days by histological analysis; format: organism-based; details: in vivo, 168 h; outline: as §4
[36] = Toxicity in Crl:WI(Han) rat assessed as pancreas vacuolation at 300 mg/kg/day, po via gavage for 7 days by histological analysis; format: organism-based; details: in vivo, 168 h; outline: as §4
[37] = Toxicity in Crl:WI(Han) rat assessed as kidney vacuolation at 300 mg/kg/day, po via gavage for 7 days by histological analysis; format: organism-based; details: in vivo, 168 h; outline: as §4
[38] = Toxicity in rabbit cardiac ventricular wedge assessed as QT shortening at 10 uM relative to control; format: tissue-based, Oryctolagus cuniculus, Cardiac ventricle
[39] = Cardiotoxicity in Crl:WI(Han) rat up to 600 mg/kg, po via gavage; format: toxicity, organism-based; details: in vivo
[40] = Toxicity in Crl:WI(Han) rat assessed as stomach distension at 100 to 1000 mg/kg/day, po via gavage for 7 days; format: organism-based; details: in vivo, 168 h; outline: as §4
CYP1A1 = assay: as §3; format: organism-based; details: Crl:WI(Han), liver, read-out: FC; outline: as §2

C[C@H]1CN(c2n[nH]c3nc(N[C@H]4CC[C@H](NS(=O)(=O)CCC(F)(F)F)CC4)ncc23)CCO1 [GSK-3186899]
EC50 (Leishmania donovani [1]): 1.26 µM | CLH [2]: < 0.5 mL/min/g | CLH [3]: 0.7 mL/min/g | solubility kinetic [4]: 99 µM (≈ 48.7 µg/mL) | solubility at 4 h [5]: 17 to 64 µg/mL (≈ 34.6 to 130 µM) | Activity (Leishmania donovani [6]): >95% | IC50 (Cytochrome P450 3A4): > 39.8 µM | Activity [7]: Non-Toxic | Activity (Lymphoma cell line [8]): Non-Toxic | IC50 [9]: > 30 µM | Activity [10]: Toxic | Activity [11]: Toxic | Activity [12]: Toxic | Activity [13]: Toxic | Activity [14]: Toxic | Activity [15]: Toxic | Activity [16]: Toxic | Activity [17]: Toxic | Activity [18]: 8.9% | Activity [19]: Non-Toxic | selectivity ratio [20]: 3 | inhibition [21]: inactive | MTD at 168 h [22]: 100 to 1000 mg/kg | selectivity ratio [23]: 13 | Activity [24]: Non-Toxic | Activity [25]: Non-Toxic | Activity [26]: Toxic | Activity [27]: Non-Toxic | Activity [28]: Non-Toxic

COc1ccccc1-c1n[nH]c2nc(N[C@H]3CC[C@H](NS(=O)(=O)CCC(F)(F)F)CC3)nc(OC)c12
EC50 (Leishmania donovani [1]): 0.398 µM | CLH [2]: 1.1 mL/min/g | solubility kinetic [4]: 68 µM (≈ 35.9 µg/mL) | solubility at 4 h [5]: 25 to 130 µg/mL (≈ 47.3 to 246 µM) | pKa [29]: 4.1 | Activity (Leishmania donovani [6]): >95% | IC50 (Cytochrome P450 3A4): 6.31 µM | Activity [7]: Non-Toxic | Activity (Lymphoma cell line [30]): Non-Toxic | IC50 [9]: 17.5 µM | Activity [31]: Toxic | Activity [32]: Toxic | Activity [33]: Toxic | Activity [34]: Toxic | Activity [35]: Toxic | Activity [36]: Toxic | Activity [37]: Toxic | Activity [38]: 11.3% | Activity [39]: Non-Toxic | selectivity ratio [20]: 12 | inhibition [21]: Active | MTD at 168 h [22]: 100 to 300 mg/kg | selectivity ratio [23]: 19 | Activity [40]: Toxic | fold induction at 168 h (CYP1A1): 43 | Activity [28]: Non-Toxic
